Source: PubChem (several laboratories)
Sampled rows, rich in hits. Any-hit rate of the full collection: about 1.6%.
proCasp7 act – counter-screen: procaspase-7 (human) activation. P55210. recombinant procaspase-7, Ac-DEVD-pNA absorbance 405 nm; D23A/D198A/D206A triple mutant, cannot self-cleave; scale: DMSO 0, 5 µM enzyme 100. activation, % at 8.5 µM. actives 0.093% (n = 330,000). AID 463210;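 active = percent activation above the screen-wide mean plus 3 SD, cut at about 25% in these data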
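Assay system: Uncleavable procaspase-7 mutant enzyme; Input: 2 µM procaspase-7 mutant as dispensed; Also added: DEVD-pNA substrate; Medium: Zinc-free HEPES pH 7.4 with 300 mM NaCl, 0.01% Triton X-100; Timing: 1 h compound preincubation, 2 h substrate cleavage, 25 °C; Measured by: Epi-absorbance of released pNA at 405 nm, two timepoints.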
KLK7 zymogen act – proKLK7 (human) activation, primary screen | P49862 | purified proKLK7, EDANS-DABCYL substrate fluorescence; 100% is mature enzyme control, 0% vehicle | activation, % at 7 µM | actives 0.9% (n = 370,000);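 active = activation above the mean of all tested compounds plus 3 SD, computed per campaign excluding outliers beyond control limits, cut at about 13% in these data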
Target sequence (P49862 whole entry, looked up): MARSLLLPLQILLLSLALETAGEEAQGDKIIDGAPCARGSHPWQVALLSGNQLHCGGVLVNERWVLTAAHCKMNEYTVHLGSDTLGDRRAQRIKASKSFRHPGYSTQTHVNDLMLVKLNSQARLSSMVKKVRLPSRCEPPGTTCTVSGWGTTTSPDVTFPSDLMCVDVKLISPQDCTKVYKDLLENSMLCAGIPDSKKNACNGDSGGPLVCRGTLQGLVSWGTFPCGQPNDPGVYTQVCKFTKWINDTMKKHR
proCasp3 act – activators of human procaspase-3 | AID 463141 | actives 0.11% (n = 330,000) | activation, % at 8.5 µM | recombinant procaspase-3 D3A, Ac-DEVD-pNA absorbance 405 nm;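 active = activation above the mean of all tested compounds plus 3 SD, cut at about 21% in these data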;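 also: 0% = DMSO alone and 100% = DMSO wells spiked with extra 5 µM PC-3 D3A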
Target sequence (P42574 whole entry D9A/D28A/D175A): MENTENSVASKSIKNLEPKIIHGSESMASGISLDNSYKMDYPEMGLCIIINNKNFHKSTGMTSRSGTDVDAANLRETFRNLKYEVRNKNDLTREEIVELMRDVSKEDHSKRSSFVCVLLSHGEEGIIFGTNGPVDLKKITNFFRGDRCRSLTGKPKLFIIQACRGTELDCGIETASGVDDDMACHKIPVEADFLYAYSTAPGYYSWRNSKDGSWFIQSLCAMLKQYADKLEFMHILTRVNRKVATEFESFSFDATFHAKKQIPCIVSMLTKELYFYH
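Test system: Procaspase-3 D3A mutant, all three cleavage aspartates alanine | Dosing: Single dose, 8.5 µM nominal compound, 0.8% DMSO | Schedule: 1 h preincubation, 2 h reaction | Technique: 405 nm absorbance of p-nitroaniline, reads at 0 and 120 min | Repeats: One well per compound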
Neddylation inh – inhibitors of human cullin neddylation. TR-FRET cullin neddylation, biochemical. P61081+Q13564. AID 651699. actives 0.58% (n = 360,000). calls only at 25 µM; in the data active = inhibition above about 36%
Neddyl inh conf – cullin neddylation inhibition, confirmation. shares compounds with Neddylation inh. actives 13% (n = 1,800). AID 652217. calls only at 25 µM. TR-FRET cullin neddylation biochemical assay; in the data active = inhibition above about 40%;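 also: neddylation substrate is the cullin 1 ring ligase complex with SKP2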
Numbers without * were called inactive.

Screening CCOC(=O)C1=C(C)NC(C)=C(C(=O)OCC)C1C(=O)OCC(=O)NC returned proCasp7 act 6, KLK7 zymogen act 3, proCasp3 act 5 and Neddylation inh inactive.
`COc1ccc(C2C3=C(Nc4ncnn42)c2ccccc2CCC3)cc1` (stereo not given) gave proCasp7 act 3, KLK7 zymogen act -1, proCasp3 act 3, Neddylation inh active and Neddyl inh conf inactive.
CCOc1ccc(C2=Nc3ccccc3C(c3ccc(N4CCOCC4)cc3)=NN2)cc1 was read as proCasp7 act 5, KLK7 zymogen act -1, proCasp3 act 0, Neddylation inh active and Neddyl inh conf inactive.
CCOc1ccccc1NC1=C(Cl)C(=O)N(c2ccccc2)C1=O was read as proCasp7 act -14, KLK7 zymogen act 0, proCasp3 act -15 and Neddylation inh inactive.
For CCOc1ccc(-c2c(C(=O)N/N=C/c3c[nH]c4ccccc34)nnn2-c2nonc2N)cc1 the results were proCasp7 act 5, KLK7 zymogen act -5, proCasp3 act -2, Neddylation inh active and Neddyl inh conf inactive.
For CN=C1c2cc3cc(OC)ccc3n2CCN1Cc1ccccc1 the results were KLK7 zymogen act 6, Neddylation inh active and Neddyl inh conf inactive.
Screening CN(C)C(=O)c1cccc(-c2cccc3nccn23)c1 returned KLK7 zymogen act 2.
`Cc1ccc2nc(NC(=O)Cc3cccs3)sc2c1` gave proCasp7 act -3, KLK7 zymogen act 0, proCasp3 act -6 and Neddylation inh inactive.
COC(=O)c1ccc2c(C(C)c3ccccc3O)c[nH]c2c1 (stereo not given) was read as KLK7 zymogen act 4.
Screening CCCCNC(=O)c1ccc(NC(C)=O)c(Cl)c1 returned proCasp7 act -3, KLK7 zymogen act 0, proCasp3 act 1 and Neddylation inh inactive.
COc1cccc(Nc2nc3ccccc3n3nnnc23)c1 was read as proCasp7 act 7, KLK7 zymogen act 2, proCasp3 act 4 and Neddylation inh active.
O=C(N/N=C/c1sc(N2CCOCC2)nc1-c1ccccc1)c1ccccc1F was read as proCasp7 act -5 and proCasp3 act 3.
Screening S=C(Nc1ccc2nc(-c3ccccn3)c(-c3ccccn3)nc2c1)N1CCCCC1 returned Neddylation inh active.
`N#Cc1c2c(c(NCCCN3CCOCC3)n3c1nc1ccccc13)CCC2` gave proCasp7 act 1, KLK7 zymogen act 4 and proCasp3 act -7.
For Cc1ccc(Cn2cc(CN3[C@@H](Cc4ccccc4)COc4cc(Br)ccc4S3(=O)=O)nn2)cc1 the results were KLK7 zymogen act 0.
O=C(c1cccc(F)c1)N1CCCC(c2nc(-c3cccs3)no2)C1 (stereo not given) was read as KLK7 zymogen act 0.
Screening Cc1c(Cc2ccccc2)c(=O)oc2c(C)c(OCc3nn[nH]n3)ccc12 returned proCasp7 act 5, KLK7 zymogen act -5, proCasp3 act -2, Neddylation inh active and Neddyl inh conf inactive.
For CCOc1ccc2[nH]c(=O)c(CN(CCO)C(=O)CC)cc2c1 the results were proCasp7 act -3, KLK7 zymogen act 2, proCasp3 act -2, Neddylation inh active and Neddyl inh conf active.
Screening COc1ccc2oc3cc(C)[n+]([O-])c(-c4ccc(Cl)cc4)c3c2c1 returned proCasp7 act 3, KLK7 zymogen act 4, proCasp3 act 0, Neddylation inh active and Neddyl inh conf inactive.
COc1ccc(C(=O)C(=O)N2CCN(c3ccccc3F)CC2)cc1 was read as KLK7 zymogen act 0 and Neddylation inh inactive.
`COc1cc(NC(=O)c2cccs2)c(OC)cc1NC(=O)c1cccs1` gave proCasp7 act 1 and proCasp3 act -5.
`Cc1ccc(S(=O)(=O)c2n[nH]n3c2nc(=O)c2ccccc23)cc1` gave proCasp7 act 17, KLK7 zymogen act -2, proCasp3 act 9, Neddylation inh active and Neddyl inh conf inactive.
`O=C(Nc1cc(Cl)cc(Cl)c1)c1coc(=O)c(Br)c1` gave proCasp7 act -3, KLK7 zymogen act -5, proCasp3 act -1, Neddylation inh active and Neddyl inh conf inactive.
For CCCCOCCCNC(=O)C[C@@H]1C(=O)N(Cc2ccc(OC)cc2)/C2=C/CCCCC[C@@]21C(=O)OCC the results were KLK7 zymogen act 1.
`CC1OC(OC2C(Oc3c(-c4ccc(O)cc4)oc4cc(O)cc(O)c4c3=O)OC(COC3O[C@@H](C)[C@H](O)[C@@H](O)C3O)C(O)C2O)C(O)C(O)C1O` (stereo not given in full) gave proCasp7 act -2, KLK7 zymogen act 0, proCasp3 act -4 and Neddylation inh inactive.
Screening CS(=O)(=O)c1ccc(Cl)c(NC(=O)COC(=O)CCCN2C(=O)c3cccc4cccc(c34)C2=O)c1 returned proCasp7 act 5, KLK7 zymogen act 1, proCasp3 act 16, Neddylation inh active and Neddyl inh conf inactive.
COc1cc2c(cc1OC)C1=C(C#N)COCN1CC2 was read as proCasp7 act -10, KLK7 zymogen act 9, proCasp3 act -8, Neddylation inh active and Neddyl inh conf inactive.
For COc1ccc(CCC[C@H](CCC(=O)N(c2ccccc2)c2ccccc2)CCc2ccccc2)cc1 the results were KLK7 zymogen act -1.
`CNc1ccccc1C(=O)OC` gave proCasp7 act -8, KLK7 zymogen act 0, proCasp3 act -3 and Neddylation inh inactive.
O=C(C(O)c1ccccc1)N1N=C(c2ccccc2)CC1(O)C(F)(F)F (stereo not given) was read as KLK7 zymogen act 0 and Neddylation inh inactive.
Screening Cn1cc(/C=N/NC(=O)c2cc3cc(Br)ccc3o2)c2ccccc21 returned proCasp7 act -11, KLK7 zymogen act 0, proCasp3 act -5 and Neddylation inh inactive.
COc1ccc(Nc2nc(-c3ccncc3)nc3ccccc23)cc1 was read as proCasp7 act -11, KLK7 zymogen act 0, proCasp3 act 2, Neddylation inh active and Neddyl inh conf inactive.
Screening CC(C)(C)N(Cc1ccccc1)C(=O)COC(=O)Cn1[nH]c(=O)c2ccccc2c1=O returned KLK7 zymogen act 0 and Neddylation inh inactive.
CN(C)S(=O)(=O)c1cccc(NC(=O)c2cc3c(=O)n4ccccc4nc3s2)c1 was read as proCasp7 act -4, KLK7 zymogen act 0, proCasp3 act 7 and Neddylation inh active.
For CCn1ncc(-c2cc(C(=O)O)no2)c1C the results were proCasp7 act -6, KLK7 zymogen act 1 and proCasp3 act 0.
`NS(=O)(=O)c1ccc(NC(=O)CCC(=O)c2ccc(Cl)s2)cc1` gave proCasp7 act -3, KLK7 zymogen act 0, proCasp3 act 8 and Neddylation inh inactive.
Screening Cc1ccc2nc(N3CCN(C)CC3)c(C#N)cc2c1 returned proCasp7 act -4, KLK7 zymogen act 7, proCasp3 act 0, Neddylation inh active and Neddyl inh conf inactive.
